Published values pooled from the literature.
Protocols differ between the studies behind these lines.
Target: Serine/threonine-protein kinase PLK3 (PLK3, Homo sapiens, UniProt Q9H4B4)

`O=C(Nc1c[nH]nc1C(=O)NC1CCNCC1)c1cc(F)cc(F)c1` has a remaining binding of 86% (binding; competition with immobilised ligand; 1 µM).
`CC(=O)N1CCC(c2ccc(C(=O)NC3=NCCN3)cc2C(F)(F)F)CC1` has a remaining binding of 78% (cell-free assay; competition with immobilised ligand; 1 µM).
With `C=CC(=O)N1CCC(C(=O)NCC(=O)N2CCN(c3nc(-c4cnc(N)nc4C(F)F)nc(N4CCOCC4)n3)CC2)CC1` the remaining binding was 58% (binding; competition with immobilised ligand; 1 µM).
With `O=C(c1ccc(Nc2nccc(-c3cc4ccccc4s3)n2)cc1)N1CCC(N2CCCC2)CC1` the remaining binding was 81% (binding; competition with immobilised ligand; 1 µM).
`N[C@@H]1CCN(c2nccc(-c3cnn4ncccc34)n2)C1` gave a remaining binding of 100% (binding; 1 µM).
With `COc1ncc2cc3ccccc3nc2c1C#N` the remaining binding was 69% (cell-free assay; competition with immobilised ligand; 5 µM).
`CNC(=O)[C@@H]1CC[C@@H](n2c(-c3ccc4cnccc4c3)nc3ccc(C(=O)NCc4cccc(C(N)=O)c4)cc32)C1` has a remaining binding of 100% (binding; competition with immobilised ligand; 1 µM).
With `C[C@@H]1CCN(c2nccc(-c3cnn4ncccc34)n2)C1` the remaining binding was 88% (binding; 1 µM).
`CN([C@@H]1CCc2c(CC(=O)O)c3ccccc3n2C1)S(=O)(=O)c1ccc(F)cc1` has a remaining binding of 85% (cell-free assay; competition with immobilised ligand; 1 µM).
With `O=C(c1ccc(Nc2ncc(Cl)c(-c3ccc(Cl)s3)n2)cc1)N1CCC(N2CCCC2)CC1` the remaining binding was 31% (binding; competition with immobilised ligand; 1 µM).
With `CN(C)c1ncc(F)c(-c2cnn3ncccc23)n1` the remaining binding was 79% (binding; 1 µM).
With `O=C(c1ccc(Nc2ncc(Cl)c(-c3cc4ccccc4s3)n2)cc1)N1CCC(N2CCCC2)CC1` the remaining binding was 58% (binding; competition with immobilised ligand; 1 µM).
The remaining binding of `C[C@H](c1ccc(F)cc1)N(Cc1cccc(C(=O)O)c1)C(=O)c1cnc2ccccc2c1` is reported as 100% (cell-free assay; competition with immobilised ligand; 1 µM).
`Nc1ncc2c(n1)-c1c([nH]c3ccc(C#CC4CC4)cc13)CCCC2` has a remaining binding of 99% (binding; competition with immobilised ligand; 1 µM).
`F[C@@H]1CCN(c2nccc(-c3cnn4ncccc34)n2)C1` gave a remaining binding of 87% (binding; 1 µM).
The remaining binding of `COc1ccc2cc(OCC3(C(=O)O)CN(C(=O)c4ccc(F)cc4)C3)ccc2c1` is reported as 95% (cell-free assay; competition with immobilised ligand; 1 µM).
`CN(CCCC(F)(F)F)c1nccc(-c2cnn3ncccc23)n1` has a remaining binding of 100% (binding; 1 µM).
The remaining binding of `FC(F)(F)Oc1cccc(-c2cnc3ccc(-c4ccncc4)nn23)c1` is reported as 63% (cell-free assay; competition with immobilised ligand; 5 µM).
With `NS(=O)(=O)c1cc(NC(=O)Cc2ccccc2)ccc1Oc1cccc(Cl)c1` the remaining binding was 87% (cell-free assay; competition with immobilised ligand; 1 µM).
With `N#Cc1ccccc1CSc1nnc2c(n1)[nH]c1ccccc12` the remaining binding was 100% (binding; competition with immobilised ligand; 10 µM).
`COCCOc1nc(-c2ccc(Cl)nc2)nc2c1CN(C(=O)c1ncn3ccccc13)CC2` gave a remaining binding of 100% (cell-free assay; competition with immobilised ligand; 0.1 µM).
The remaining binding of `C[C@@H]1CN(c2ccc3ncc(-c4ccc5[nH]nc(C6CC6)c5c4)n3n2)C[C@H](C)O1` is reported as 78% (binding; competition with immobilised ligand; 50 nM).
For `C[C@H](c1ccnc(Nc2nc3ccc(-c4cc(N(C)C)ncn4)cc3[nH]2)c1)N1CCN(C(=O)CC(F)(F)F)CC1`, the remaining binding was 100% (cell-free assay; competition with immobilised ligand; 0.1 µM).
`CN(c1nccc(-c2cnn3ncccc23)n1)C1CC1` has a remaining binding of 86% (binding; 1 µM).
